Blank lines part the entries; values can stand above or below the molecule they belong to.
How the values were obtained:
[1] = target: T1, Aldo-keto reductase family 1 member B1 (Bos taurus, UniProt P16116); experiment: Inhibition of ALR2 (aldose reductase) of bovine lens
Summary of the method: (§1)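 ALR2 partly purified from bovine lens (DEAE chromatography), 3.5 mU/mL. Run at 37 °C with 4.7 mM D,L-glyceraldehyde and 0.11 mM NADPH in 0.25 M sodium phosphate pH 6.80 with 0.38 M ammonium sulfate. Inhibitor added in DMSO, 1% final. Blank without substrate.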

[2] = target: Aldo-keto reductase family 1 member B1 (Bos taurus) (UniProt P16116); experiment: The compound was tested for Inhibitory effect uM; settings: concentration not given here
[3] = target: T2, Aldo-keto reductase family 1 member A1 (Bos taurus, UniProt Q3ZCJ2); experiment: The compound was tested for Inhibitory effect against Aldose reductase 1 in bovine kidneys
T2 sequence (Q3ZCJ2 2-325 limits assumed): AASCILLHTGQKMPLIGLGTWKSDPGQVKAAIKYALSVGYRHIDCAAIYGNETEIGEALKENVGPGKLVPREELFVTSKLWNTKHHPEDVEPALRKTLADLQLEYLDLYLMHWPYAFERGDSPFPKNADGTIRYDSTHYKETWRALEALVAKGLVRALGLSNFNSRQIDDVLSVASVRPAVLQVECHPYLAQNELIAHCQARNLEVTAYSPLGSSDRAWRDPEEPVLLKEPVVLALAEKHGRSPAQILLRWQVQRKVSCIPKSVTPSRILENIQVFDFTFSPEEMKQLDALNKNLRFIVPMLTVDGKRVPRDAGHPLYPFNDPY
Summary of the method: (§2)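 Run at 37 °C with 20 mM D-glucuronate and 0.12 mM NADPH in 0.1 M sodium phosphate pH 7.20. Inhibitor added in DMSO, 1% final. Blank without substrate.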

[4] = target: Aldo-keto reductase family 1 member B1 (Bos taurus) (UniProt P16116); experiment: (§3) Compound was tested for Ratio of IC50(ALR1)/(ALR2)
Summary of the method: (§4)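 Ratio of IC50 values. ALR1 (bovine kidney; 20 mM D-glucuronate, 0.12 mM NADPH, pH 7.20) and ALR2 (bovine lens; 4.7 mM D,L-glyceraldehyde, 0.11 mM NADPH, pH 6.80). Both enzymes at 3.5 mU/mL, 37 °C, 1% DMSO. IC50 from log dose–inhibition curves in duplicate.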

[5] = target: T1, Aldo-keto reductase family 1 member B1; experiment: Inhibition of Aldose reductase 2 of bovine lens; summary of the method: as §1
[6] = Proton dissociation constant pKa was determined at 25 degree C; type: physicochemical
Summary of the method: (§5)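 Compound solution added to buffers at ionic strength 0.1 M, pH stepped by 0.25 unit. UV–vis spectra recorded and pH measured with a calibrated electrode. pKa calculated from absorbance change at λmax of the dissociated form, then corrected for ionic strength.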

[7] = system: Liposome; experiment: Antioxidant action tested in AAPH-induced malondialdehyde (MDA) of liposomes after 30 min; type: functional
Summary of the method: (§6)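 Lipid (LA, 2 mg/mL) suspended in 50 mM Tris pH 7.4 and extruded into micelles with test antioxidant at 0.2 mM final. Peroxidation started with AAPH (10 mM), 37 °C in shaking water bath. Aliquots taken at intervals, mixed with 20% TCA, then 0.67% TBA, boiled 10 min, hexane-extracted. MDA read at 535 nm (ε 1.49×10^5). Means ± SE.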

[8] = system: Liposome; experiment: Antioxidant action tested in AAPH-induced malondialdehyde (MDA) of liposomes after 40 min; type: functional; summary of the method: as §6
[9] = system: Liposome; experiment: Antioxidant action tested in AAPH-induced malondialdehyde (MDA) of liposomes after 5 min; type: functional; summary of the method: as §6
[10] = system: Liposome; experiment: Antioxidant action tested in AAPH-induced malondialdehyde (MDA) liposomes after 60 min; type: functional; summary of the method: as §6
[11] = system: Liposome; experiment: Antioxidant action tested in AAPH-induced malondialdehyde (MDA) liposomes after 15 min; type: functional; summary of the method: as §6
[12] = system: Liposome; experiment: Antioxidant action tested inAAPH-induced malondialdehyde (MDA) liposomes after 40 min; type: functional, subcellular; summary of the method: as §6
[13] = system: Liposome; experiment: Antioxidant action tested in AAPH-induced malondialdehyde (MDA) liposomes after 30 min; type: functional; summary of the method: as §6
[14] = system: Liposome; experiment: Antioxidant action tested in AAPH-induced malondialdehyde (MDA) liposomes after 5 min; type: functional; summary of the method: as §6
[15] = The compound was tested for the pKa (+/-SD) values at 25 degree C; type: physicochemical; summary of the method: as §5
[16] = system: Aldo-keto reductase family 1 member A1, aldehyde reductase ALR1 (Bos taurus); experiment: The compound was tested for Inhibitory effect uM; settings: concentration not given here
[17] = system: Liposome; experiment: Antioxidant action tested in AAPH-induced malondialdehyde (MDA) of liposomes after 15 min; type: functional; summary of the method: as §6
[18] = system: Liposome; experiment: Antioxidant action tested in AAPH-induced malondialdehyde (MDA) of liposomes after 60 min; type: functional; summary of the method: as §6
[19] = as §3; summary of the method: as §4
[20] = target: T2, Aldo-keto reductase family 1 member A1; experiment: The compound was tested for Inhibitory effect against ALR1 in bovine kidneys; type: tissue-based, Kidney; summary of the method: as §2
[21] = target: Aldo-keto reductase family 1 member B1 (Bos taurus) (UniProt P16116); experiment: The compound was tested for Inhibitory effect against ALR2 in bovine lenses at 77 uM; type: tissue-based; settings: Lens of camera-type eye; summary of the method: as §1

SMILES: O=c1cc(-c2ccc(O)c(O)c2)oc2cc(O)cc(O)c12 [LUTEOLIN]
IC50 [1]: 9.57 µM

SMILES: O=C(O)Cc1ccc2c(=O)cc(Cc3ccc(O)cc3)oc2c1
IC50 [3]: 128 µM
Ratio [4]: 98.5
IC50 [5]: 1.3 µM

SMILES: COc1ccc2c(=O)cc(-c3ccccc3)oc2c1
inhibition [2]: 32%

SMILES: O=c1cc(Cc2ccc(O)cc2)oc2ccc(O)cc12
pKa [6]: 8.89
IC50 [5]: 13.1 µM
Activity [7]: 1.46 nM ml-1
Activity [8]: 1.29 nM ml-1
Activity [9]: 1.19 nM ml-1
Activity [10]: 1.27 nM ml-1
Activity [11]: 1.54 nM ml-1

SMILES: Cc1oc2cc(O)ccc2c(=O)c1Cc1ccc(O)cc1
IC50 [5]: 85.7 µM

SMILES: COc1ccc(Cc2cc(=O)c3ccc(O)cc3o2)cc1
pKa [6]: 7.35
IC50 [3]: 16.6 µM
Ratio [4]: 2.4
IC50 [5]: 7.01 µM

SMILES: O=c1c(O)c(-c2ccccc2)oc2ccccc12
inhibition [2]: 0%

SMILES: O=c1cc(Cc2ccc(O)cc2)oc2cc(O)ccc12
IC50 [3]: 16.8 µM
Ratio [4]: 6.7
IC50 [5]: 2.5 µM
Activity [12]: 2.1 nM ml-1
Activity [13]: 1.9 nM ml-1
Activity [14]: 2.02 nM ml-1
Activity [10]: 1.81 nM ml-1
Activity [11]: 1.95 nM ml-1

SMILES: O=C(O)c1ccc2c(=O)cc(Cc3ccc(O)cc3)oc2c1
IC50 [5]: 10.9 µM

SMILES: O=c1cc(-c2ccccc2)oc2cccc(O)c12
inhibition [2]: 0%

SMILES: O=c1cc(CCCc2ccc(O)cc2)oc2cc(O)ccc12
IC50 [5]: 29.4 µM

SMILES: O=c1cc(-c2ccccc2)oc2cc(O)c([N+](=O)[O-])cc12
pKa [15]: 5.3
IC50 [1]: 3.87 µM
inhibition [16]: 27.5%

SMILES: Cc1cc(C(C)(C)C)c(O)c(C(C)(C)C)c1
Activity [17]: 1.33 nM ml-1
Activity [7]: 1.33 nM ml-1
Activity [8]: 1.23 nM ml-1
Activity [9]: 1.62 nM ml-1
Activity [18]: 0.937 nM ml-1

SMILES: O=c1c(Cc2ccc(O)cc2)coc2cc(O)ccc12
IC50 [1]: 60.5 µM

SMILES: COc1ccc2c(=O)c(Cc3ccc(O)cc3)coc2c1
inhibition [21]: 18%

SMILES: O=c1c(Cc2ccccc2)c(Cc2ccc(O)cc2)oc2cc(O)ccc12
IC50 [5]: 14.2 µM

Now from value to molecule, other results behind:

inhibition [2]: 0%
SMILES: COc1ccc(Cc2cc(=O)c3ccc(OC)cc3o2)cc1

IC50 [5]: 10.9 µM
SMILES: O=c1cc(C(c2ccccc2)c2ccccc2)oc2cc(O)ccc12

inhibition [2]: 0%
SMILES: O=c1c(Cc2ccc(-c3ccccc3)cc2)c(Cc2ccc(O)cc2)oc2cc(O)ccc12

IC50 [5]: 22.3 µM
SMILES: O=c1cc(Cc2ccc3ccccc3c2)oc2cc(O)ccc12

inhibition [2]: 37%
SMILES: COc1ccc2c(=O)cc(Cc3ccc(O)cc3)oc2c1

IC50 [3]: 114 µM
Ratio [4]: 1
IC50 [5]: 137 µM
SMILES: O=c1ccoc2cc(O)ccc12

Ratio [19]: 4.2
IC50 [20]: 13.2 µM
IC50 [1]: 3.14 µM
SMILES: O=c1cc(Cc2ccc(O)c(O)c2)oc2cc(O)ccc12
Activity [17]: 1.18 nM ml-1
Activity [7]: 1.07 nM ml-1
Activity [8]: 0.852 nM ml-1
Activity [9]: 0.935 nM ml-1
Activity [18]: 1.53 nM ml-1

IC50 [5]: 41 µM
SMILES: O=c1cc(CCc2ccc(O)cc2)oc2cc(O)ccc12

inhibition [2]: 40%
SMILES: COc1ccc2oc(Cc3ccc(O)cc3)cc(=O)c2c1

IC50 [3]: 39.2 µM
Ratio [4]: 5.9
IC50 [5]: 6.61 µM
SMILES: O=c1cc(Cc2ccccc2)oc2cc(O)ccc12

IC50 [1]: 6.52 µM
SMILES: O=c1cc(-c2ccc(O)c(O)c2)oc2cc(O)ccc12
